Bioassay records as filed in PubChem BioAssay.
hERG rescue = shields human hERG channel from block by proarrhythmic agents; CHO-hERG, FluxOR thallium flux, dofetilide IC70 present; activation (rescue from dofetilide block), less the hit threshold, % at 10 µM; 0.51% of 310,000 active;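 active = activation above the mean of controls blocked by dofetilide plus 5 SD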;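 note: thallium influx through hERG after potassium depolarization seen as dye fluorescence rise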
Target sequence (Q12809 whole entry, looked up): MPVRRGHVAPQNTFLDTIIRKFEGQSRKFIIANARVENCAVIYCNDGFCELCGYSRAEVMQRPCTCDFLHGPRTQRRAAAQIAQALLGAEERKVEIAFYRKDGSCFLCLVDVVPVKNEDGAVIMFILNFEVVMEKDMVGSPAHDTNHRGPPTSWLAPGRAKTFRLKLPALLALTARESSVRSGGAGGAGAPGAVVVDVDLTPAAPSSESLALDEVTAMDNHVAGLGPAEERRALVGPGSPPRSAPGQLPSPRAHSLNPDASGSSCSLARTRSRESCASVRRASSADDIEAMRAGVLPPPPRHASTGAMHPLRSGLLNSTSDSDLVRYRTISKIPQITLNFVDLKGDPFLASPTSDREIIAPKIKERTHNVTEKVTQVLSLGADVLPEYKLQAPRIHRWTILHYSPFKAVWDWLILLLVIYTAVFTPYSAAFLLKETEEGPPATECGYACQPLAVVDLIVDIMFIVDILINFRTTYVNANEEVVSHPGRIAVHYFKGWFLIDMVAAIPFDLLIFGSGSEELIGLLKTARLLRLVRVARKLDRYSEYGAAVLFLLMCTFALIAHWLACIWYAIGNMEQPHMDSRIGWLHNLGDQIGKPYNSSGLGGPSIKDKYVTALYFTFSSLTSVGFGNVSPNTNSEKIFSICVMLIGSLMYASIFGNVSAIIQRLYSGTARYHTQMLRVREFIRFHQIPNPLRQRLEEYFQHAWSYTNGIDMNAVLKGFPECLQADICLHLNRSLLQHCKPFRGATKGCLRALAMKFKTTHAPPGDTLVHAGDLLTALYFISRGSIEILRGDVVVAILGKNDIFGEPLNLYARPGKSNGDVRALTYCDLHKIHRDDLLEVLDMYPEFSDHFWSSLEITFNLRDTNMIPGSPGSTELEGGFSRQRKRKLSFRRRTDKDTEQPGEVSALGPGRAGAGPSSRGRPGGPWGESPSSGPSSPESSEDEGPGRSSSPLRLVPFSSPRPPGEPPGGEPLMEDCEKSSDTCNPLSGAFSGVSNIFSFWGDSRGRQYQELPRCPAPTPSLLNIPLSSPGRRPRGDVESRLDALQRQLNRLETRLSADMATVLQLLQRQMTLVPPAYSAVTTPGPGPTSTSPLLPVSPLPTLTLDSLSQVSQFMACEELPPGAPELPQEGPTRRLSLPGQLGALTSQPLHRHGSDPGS
KCNQ1 inh = blocks the human KCNQ1 potassium channel; P51787; CHO-K1 KCNQ1, FluxOR thallium flux fluorescence; stronger effect = higher value; B-score at 10 µM; 1.3% of 310,000 active; AID 2642;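 active = compounds whose thallium flux B-score, printed positive for inhibition, exceeds three library SD while starting fluorescence stays within three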;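 note: channel opened by potassium depolarization with thallium stimulus after 20 min compound exposure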
KCNK3 inh = human KCNK3 channel inhibition, primary screen; 0.84% of 340,000 active; AID 602410; CHO-KCNK3 thallium flux, FluxOR fluorescence; stronger effect = lower value; O14649; B-score at 10 µM;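 active = B-score under library mean minus 4 SD, starting fluorescence ratio at most library mean plus 5 SD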;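 note: more negative B-score means stronger inhibition of thallium flux through KCNK3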
KCNQ1 pot = potentiates or activates the human KCNQ1 potassium channel; P51787; AID 2648; B-score at 10 µM; 0.35% of 310,000 active; CHO-K1 KCNQ1, thallium flux FluxOR fluorescence; stronger effect = higher value;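 active = fluorescence ratio B-score, a plate-corrected score, at least three library SD, with initial intensity B-score within 5 SD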
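assay system = CHO-K1 cells stably expressing KCNQ1 | medium = assay buffer, equal DMSO in all wells | timing = 37 °C overnight plating, 90-min dark dye load, 20-min compound pretreatment | measured by = kinetic FluxOR thallium fluorescence, 10-s 1-Hz baseline, 110-s post-stimulus read | measure = fluorescence change relative to baseline, converted to B score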
KCNK9 block = human KCNK9 channel inhibition | Q9NPC2 | HEK293 KCNK9, FluxOR thallium flux fluorescence; stronger effect = lower value | B-score at 10 µM | 1.2% of 310,000 active;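 active = ratio B-score over 3 SD below the library mean, with starting fluorescence within 5 SD of its mean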;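 note: negative B-score means less thallium flux so channel inhibition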
Cl transport mod = KCC2 (human) Cl- transport modulation; Q9H2X9; KCC2 cells, thallium flux FluoZin-2 fluorescence; B-score of Tl+ flux slope (higher = more flux/activation; lower = inhibition) at 10 µM; 2.2% of 190,000 active; AID 1456;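 active = thallium flux slope and its plate-corrected score both differing from the plate sample mean at a set confidence after two filtering rounds, in either direction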;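 note: slope of fluorescence scaled to starting intensity during 10 to 20 s after thallium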
KCNK9 inh conf = confirmation of human KCNK9 potassium channel inhibitors; shares compounds with KCNK9 block; 43% of 4,900 active; inhibition, % at 10 µM; AID 492992; HEK293 KCNK9 cells, FluxOR thallium flux fluorescence;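 active = thallium signal inhibited by more than 5 SD of the compound-free buffer control wells, on both duplicate plates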;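 note: 0% = assay buffer control wells without compound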
Kir2-1 spec = tests whether KCNK9 modulators also affect mouse Kir2.1 | shares compounds with KCNK9 block | Kir2.1 cells, FluxOR thallium flux fluorescence | inhibition, % at 10 µM | 4% of 4,900 active | AID 492993;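 active = thallium signal drop more than 5 SD beyond the mean of the no-compound control wells, seen in both duplicate plates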;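 note: signal is fluorescence rise after thallium addition divided by baseline fluorescence; plate controls were assay buffer only for no effect and full block by chlorpromazine control for full effect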
KCNK9 uninduced = non-induced cell nonspecific activity of KCNK9 modulators; non-induced KCNK9-HEK293, FluxOR thallium flux; shares compounds with KCNK9 block; 40% of 4,900 active; AID 492997; inhibition, % at 10 µM;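 active = thallium signal drop beyond 5 SD of the untreated control mean, on both duplicate plates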;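 note: plate controls were buffer only IC0 wells for no effect and SID17386958 at its maximal inhibitory level for full effect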
KCNK3 confirm = confirmation of human KCNK3 two-pore domain potassium channel inhibitors. shares compounds with KCNK3 inh. CHO-KCNK3 thallium flux, FluxOR fluorescence; 0% buffer, 100% carvedilol maximal block. ratio percent of control, % at 10 µM. 99% of 2,400 active. AID 651638;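 active = ratio percent of control, averaged over triplicates, above buffer control mean plus 5 SD, cut at about 64% in these data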;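 note: ratio is the fluorescence rise from min to max over baseline after thallium stimulus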
KCNK3 noninduced = counter-screen for KCNK3 inhibitors: effect in non-induced cells | 40% of 2,400 active | thallium flux ratio (lower = more inhibition) at 10 µM | shares compounds with KCNK3 inh | non-induced KCNK3 parental cells, FluxOR thallium flux; stronger effect = lower value;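 active = thallium flux ratio, averaged over three wells, more than 5 SD below the buffer control mean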;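 note: host cells are CHO cells without KCNK3 induction; ratio is peak minus trough fluorescence over baseline then normalized to buffer controls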
* = called active by the depositor; i = inactive; x = no result given. An excerpt weighted towards active compounds, which were near 4.1% of everything screened.

SMILES	hERG rescue	KCNQ1 inh	KCNK3 inh	KCNQ1 pot	KCNK9 block	Cl transport mod	KCNK9 inh conf	Kir2-1 spec	KCNK9 uninduced	KCNK3 confirm	KCNK3 noninduced
COc1cccc(C(=O)Nc2nc(-c3ccc4c(c3)OCO4)cs2)c1	-16.2	i	-10.4*	i	-8.99*	x	26.0%*	i	25.5%*	121.3*	0.136*
N#CC1=C2N=C(N)c3ccccc3N2C2=C(C(=O)CCC2)C1c1ccc(Cl)cc1 (stereo not drawn)	-10.9	i	i	i	i	0.286	x	x	x	x	x
CCC(C)c1ccccc1N1CC(C(=O)Nc2cccc(S(=O)(=O)N3CCOCC3)c2)CC1=O (stereo not drawn)	-5.6	i	i	i	i	x	x	x	x	x	x
CCOCC(=O)Nc1cc(C(F)(F)F)ccc1Oc1cccc(Br)c1	-3.6	i	i	i	-11.7*	1.72	74.0%*	i	54.5%*	99.3*	i
COc1ccc(C2CC(c3ccc4ccccc4c3)=NN2C(=O)CNC2CCCCC2)cc1 (stereo not drawn)	-29.5	i	-10.6*	i	-8.9*	-2.33	44.5%*	i	29.5%*	132.7*	i
O=C(c1c(F)cccc1F)N(C1CCCCC1)C1CCCCC1	-6.1	i	-12.2*	i	-12*	x	67.5%*	i	27.5%*	132.7*	0.124*
CN(C(=S)Nc1ccc(Oc2ccccc2)cc1)C1CCCCC1	-7.2	i	i	i	i	-2.95	i	i	i	x	x
CN(C)C1=NCCN1CCc1cccc(F)c1	-2.6	i	i	i	i	x	x	x	x	x	x
c1ccc2c(c1)ccc1[nH]c3c(c12)CCCC3	x	x	i	x	x	x	x	x	x	x	x
CN(C(=O)c1cc(S(=O)(=O)N2CCOCC2)cs1)c1ccccc1	-7.6	i	i	i	i	x	x	x	x	x	x
CCN(c1ccc(OC)cc1)S(=O)(=O)c1cc(-c2cc(C)no2)ccc1OC	-6.6	i	i	i	i	x	x	x	x	x	x
CN(c1ccccc1)S(=O)(=O)c1cccc2ccccc12	-5.8	i	-10.2*	i	-8.97*	x	39.0%*	i	30.5%*	112.7*	i
O=Cc1c(OCc2ccccc2)ccc2ccccc12	-9.1	i	-10.8*	i	-16.9*	0.392	63.5%*	i	49.5%*	112.7*	0.153*
CCOc1ccccc1NC(=O)CN(C)S(=O)(=O)c1ccc(OC)c(C)c1	-1.4	i	i	i	-15*	0.472	50.0%*	i	i	94.7*	i
O=C(CN1CCCC1c1cccs1)N1CCN(S(=O)(=O)c2ccccc2)CC1 (stereo not drawn)	x	x	i	x	x	x	x	x	x	x	x
Cc1nc(NCC(c2ccccc2)N(C)C)c2c(C)c(C)sc2n1 (stereo not drawn)	-10.8	i	i	i	i	x	i	i	i	x	x
CCCCN(CCCC)S(=O)(=O)c1ccc(NC(=O)c2cccs2)cc1	-18.8	i	i	i	-8.64*	0.666	48.0%*	i	44.0%*	120.7*	0.154*
CCC1C(=NO)C(CC)C(c2ccccc2)NC1c1ccccc1 (stereo not drawn)	-11.1	i	i	i	i	x	i	i	i	x	x
COc1cc(/C=N/NC(=O)c2ccc(Cn3cc([N+](=O)[O-])cn3)o2)cc(Br)c1O	-22.2	i	-11.3*	i	-16.3*	x	57.0%*	i	35.0%*	99.3*	i
Cn1nc(C(F)(F)F)c(CNC(=O)C(C)(C)CCl)c1N1CCOCC1	-9.6	i	i	i	i	-0.572	x	x	x	x	x
COC(=O)c1ccccc1NC(=O)N1CCc2ccc(NC(=O)c3ccccn3)cc2C1	-7.8	i	i	i	-8.27*	x	42.5%*	i	26.5%*	134.3*	0.156*
COc1ccc(CN(C(=O)/C=C/c2ccccc2Cl)C2CCS(=O)(=O)C2)cc1 (stereo not drawn)	-7.7	i	-11.1*	i	-13.9*	-2.85	49.0%*	i	31.5%*	103.0*	0.151*
O=C(CCNC(=O)c1ccc([N+](=O)[O-])cc1)NCCc1ccccc1	-7.2	i	i	i	i	x	x	x	x	x	x
CC(C)S(=O)(=O)c1csc(NC(=O)Nc2cc(Cl)ccc2Cl)c1Cl	-7.6	i	-11.4*	i	-8.19*	0.309	54.0%*	i	38.5%*	139.0*	0.142*
CCC(C)(C)n1nnnc1CN(Cc1ccc(Cl)cc1)Cc1ccco1	-16.3	i	i	i	-11.1*	-0.0378	54.0%*	i	39.5%*	126.0*	0.156*
SMILES	hERG rescue	KCNQ1 inh	KCNK3 inh	KCNQ1 pot	KCNK9 block	Cl transport mod	KCNK9 inh conf	Kir2-1 spec	KCNK9 uninduced	KCNK3 confirm	KCNK3 noninduced
COCC(=O)Oc1c(S(=O)(=O)c2ccccc2)c(C)nn1C(C)(C)C	-9.4	i	i	i	i	x	x	x	x	x	x
Cc1ccc(OCC(O)CN2CCOCC2)cc1 (stereo not drawn)	-2.5	i	i	i	i	x	x	x	x	x	x
COc1cccc(SCc2noc(C(=O)NCCC(C)C)c2C(=O)NCCC(C)C)c1	-13.4	i	i	i	i	x	i	i	i	x	x
CC(=O)Nc1cc(C(F)(F)F)ccc1Oc1cccc(Br)c1	-9.7	i	i	i	i	-0.325	x	x	x	x	x
CN(c1ccccc1)S(=O)(=O)c1cccc(NC(=O)CN2CCCc3ccccc32)c1	-7.8	i	-9.78*	i	-11.1*	-1.27	49.5%*	i	24.0%*	113.0*	i
COc1ccc(/C=N/NC(=O)c2cccc(NC(=O)c3ccccc3Cl)c2)c(OC)c1	-7.7	i	-10*	i	-12.1*	-1.92	49.0%*	i	i	106.3*	i
CCN(CC)C(=O)COc1ccc(-c2ccccc2)cc1	-3.5	i	-10*	i	-9.85*	0.503	41.0%*	i	i	84.3*	i
Cc1cc(C)cc(C(=O)N2CC(C)SC2=Nc2cccc(S(=O)(=O)N(C)C)c2)c1 (stereo not drawn)	-1.3	i	i	i	-12.5*	-0.444	63.5%*	i	34.5%*	x	x
COC(=O)c1cc2sccc2n1Cc1nc(-c2ccc(Cl)cc2)oc1C	-1.6	i	i	i	i	x	x	x	x	x	x
